Results reported in article PMC9315039 (Angewandte Chemie (International Ed. in English), 2022).
Read-outs that look alike come from different tables or passages of the source.

Experiments:
[1] = target: T1, SIRT5 (Homo sapiens, UniProt Q9NXA8); assay: End-point SIRT5 deglutarylase inhibition assay; format: biochemical; settings: Figure 1A; inhibitor 100 μM; NI = no inhibition
T1 sequence (Q9NXA8 34-310): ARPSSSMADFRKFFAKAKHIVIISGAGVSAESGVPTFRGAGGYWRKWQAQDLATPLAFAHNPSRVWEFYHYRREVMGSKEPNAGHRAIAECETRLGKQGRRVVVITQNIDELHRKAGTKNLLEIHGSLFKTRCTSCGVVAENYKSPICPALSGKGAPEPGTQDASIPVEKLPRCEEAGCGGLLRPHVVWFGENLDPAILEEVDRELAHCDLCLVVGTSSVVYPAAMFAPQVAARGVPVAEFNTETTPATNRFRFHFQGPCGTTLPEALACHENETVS
How it was run: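 End-point deglutarylase assay using recombinant SIRT5 (150 nM) with Ac-LGKglut-AMC substrate (50 μM). Results are given as IC50 from dose-response curves (mean ± SD) or as %-inhibition at stated concentrations. Each value comes from at least two individual assays run in duplicate.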

[2] = target: T1, SIRT5; assay: Continuous SIRT5 enzyme inhibition assay; format: biochemical
How it was run: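 Continuous trypsin-coupled progression-curve assay with SIRT5 80 nM, NAD⁺ 500 μM, Ac-LGKglu-AMC 40 μM and trypsin 1.70 ng×μL⁻¹, run at several inhibitor concentrations. k_obs was plotted against inhibitor concentration and fitted to slow-binding mechanism A or B, giving Ki and rate constants.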

[3] = target: T2, SIRT5 in HEK293T cells (Homo sapiens, UniProt Q9NXA8); assay: Isothermal dose-response cellular thermal shift assay; format: cell-based
T2 sequence (Q9NXA8 37-310): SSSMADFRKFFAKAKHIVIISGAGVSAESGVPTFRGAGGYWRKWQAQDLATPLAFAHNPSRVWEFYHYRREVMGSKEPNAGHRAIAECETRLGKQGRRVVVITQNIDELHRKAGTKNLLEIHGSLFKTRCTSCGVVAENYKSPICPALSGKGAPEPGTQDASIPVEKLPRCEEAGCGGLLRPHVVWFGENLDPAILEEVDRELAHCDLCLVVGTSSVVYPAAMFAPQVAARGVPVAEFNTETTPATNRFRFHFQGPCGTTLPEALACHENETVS
How it was run: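 ITDRF-CETSA in HEK293T cells. Cells were treated 2 h with test compound at 2.6 nM–10 μM, with a reference inhibitor at 10 μM as internal control. Samples were heated at 52 °C and soluble SIRT5 was detected by immunoblot. EC50 came from fitted dose-response curves (n≥2), and EC50s of masked/unmasked pairs were compared.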

[4] = system: SKM-1 cells; assay: MTT cell viability assay, SKM-1; format: cell-based; settings: concentrations up to 100 μM
How it was run: (§1)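 Viability dose-response in cultured SKM-1, OCI-AML2, MOLM-13 (AML) and HEK293T cells, with concentrations up to 100 μM. GI50 was taken from dose-response curves. Data come from three individual assays performed in duplicate.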

[5] = system: SIRT5 activity in HeLa cells; assay: Live cell imaging of SIRT5 activity; format: cell-based; settings: 10 μM inhibitor, co-treatment with labeled peptide substrate 250 µM, 6 hours
How it was run: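 HeLa cells were co-treated with a dye-labeled succinylated peptide substrate and test compound at 10 μM. Mitochondrial SIRT5 desuccinylation triggers peptide self-assembly, and the resulting fluorescence was read in cells. This was single-concentration only, without dose-response.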

[6] = system: HEK293T cells; assay: MTT cell viability assay, HEK293T; format: cell-based, human; settings: concentrations up to 100 μM
How it was run: as §1

Row | Structure (SMILES) | %-inhibition of SIRT5 deglutarylase activity at 100 μM [1] | Ki [2] | EC50 [3] [nM] | further results
1 | CCCCNC(=S)NCCCC[C@H](NS(=O)(=O)c1cccc(F)c1)C(=O)N[C@@H](Cc1c[nH]c2ccccc12)C(=O)NC1CCC1 [Compound 2] | did not show substantial inhibition |  |  | 
2 | O=C(NC1CCC1)[C@H](Cc1c[nH]c2ccccc12)NC(=O)[C@H](CCCCNC(=S)NCCCO)NS(=O)(=O)c1cccc(F)c1 [Compound 3] | did not show substantial inhibition |  |  | 
3 | NC(=O)CCNC(=S)NCCCC[C@H](NS(=O)(=O)c1cccc(F)c1)C(=O)N[C@@H](Cc1c[nH]c2ccccc12)C(=O)NC1CCC1 [Compound 4] |  | micromolar range |  | 
4 | O=C1CC(CCNC(=S)NCCCC[C@H](NS(=O)(=O)c2cccc(F)c2)C(=O)N[C@@H](Cc2c[nH]c3ccccc23)C(=O)NC2CCC2)=NO1 [Compound 22] |  |  | > 10000 | Ki ([2]; Ki): ~100 nM
5 | O=C(NC1CCC1)[C@H](Cc1c[nH]c2ccccc12)NC(=O)[C@H](CCCCNC(=S)NCCc1nnn[nH]1)NS(=O)(=O)c1cccc(F)c1 [Compound 24] |  | low nanomolar range | 1300 | decrease in viability of SKM-1 cells [4]: None of the acidic compounds 1, 16, and 24 caused substantial decrease in viability; inhibition of SIRT5 activity in HeLa cells (fluorescence) [5]: inhibition of SIRT5 activity; decrease in viability of HEK293T cells [6]: None of the acidic compounds 1, 16, and 24 caused substantial decrease in viability
6 | O=C(CCNC(=S)NCCCC[C@H](NS(=O)(=O)c1cccc(F)c1)C(=O)N[C@@H](Cc1c[nH]c2ccccc12)C(=O)NC1CCC1)NO [Compound 27] |  | micromolar range |  | 
